Results as given in ChEMBL document CHEMBL4689842, “EUbOPEN Chemogenomics Library wave 1” (2021).
Several values for one entry are separate records, joined by “and”; a condition that tells them apart may be missing. Equal values may be shown once.

Tested on: Fibroblast
Assay: Multiplex assay against human fibroblast
Assay type: toxicity, cell-based
How it was run: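 Cells stained live at seeding with Hoechst33342, BioTracker Green Microtubule Cytoskeleton Dye, MitoTracker Red and Annexin V Alexa Fluor 680 were imaged on a CQ1 microscope at 37°C and 5% CO2 after compound addition. Their classification by CellPathfinder machine-learning gating ran from Hoechst high-intensity objects versus normal cells, to healthy, pyknosed or fragmented nuclei among normal cells, to mitotic or apoptotic among pyknosed cells. Tubulin, mitochondrial-mass and membrane-permeability phenotypes are per cents of healthy-nucleus cells.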

[1] = 12 h, 1 µM, compound concentration 1 uM, replicate 1
[2] = 12 h, 1 µM, compound concentration 1 uM, replicate 2
[3] = 12 h, 10 µM, compound concentration 10 uM, replicate 1
[4] = 12 h, 10 µM, compound concentration 10 uM, replicate 2
[5] = 24 h, 1 µM, compound concentration 1 uM, replicate 1
[6] = 24 h, 1 µM, compound concentration 1 uM, replicate 2
[7] = 24 h, 10 µM, compound concentration 10 uM, replicate 1
[8] = 24 h, 10 µM, compound concentration 10 uM, replicate 2
[9] = 48 h, 10 µM, compound concentration 10 uM, replicate 1
[10] = 48 h, 10 µM, compound concentration 10 uM, replicate 2

Question: `Cl.O=C(c1ccc(Nc2nccc(-c3cc4ccccc4s3)n2)cc1)N1CCC(N2CCCC2)CC1` was tested. Which “Population Apoptotic (%)” value [1] did it give?
Answer: Its value is 84%.

Question: And the “Population Fragmented Nuclei (%)” value [1]?
Answer: The value was 42%.

Question: What about the “Population Healthy Nuclei (%)” value [1] of the same compound?
Answer: Its value is 48%.

Question: And the “Population Hoechst High Intensity Objects (%)” value [1]?
Answer: The value was 21%.

Question: And the “Population Membrane Permeable-Phenotype (%)” value [1]?
Answer: The value was 4%.

Question: And the “Population Mitochondria Different-Phenotype (%)” value [1]?
Answer: Its value is 10%.

Question: And the “Population Mitotic Cells (%)” value [1]?
Answer: The value was 15%.

Question: And the “Population Normal (%)” value [1]?
Answer: The value was 78%.

Question: What about the “Population Pyknosed Nuclei (%)” value [1] of the same compound?
Answer: Its value is 9%.

Question: And the “Population Tubulin-Different-Phenotype (%)” value [1]?
Answer: Its value is 14%.

Question: What about the “Total Cell Count” value [1] of the same compound?
Answer: The value was 260.

Question: What about the “Population Apoptotic (%)” value [2] of the same compound?
Answer: The value was 55%.

Question: What about the “Population Fragmented Nuclei (%)” value [2] of the same compound?
Answer: The value was 53%.

Question: And the “Population Healthy Nuclei (%)” value [2]?
Answer: Its value is 32%.

Question: What about the “Population Hoechst High Intensity Objects (%)” value [2] of the same compound?
Answer: The value was 36%.

Question: And the “Population Membrane Permeable-Phenotype (%)” value [2]?
Answer: Its value is 0%.

Question: What about the “Population Mitochondria Different-Phenotype (%)” value [2] of the same compound?
Answer: The value was 9%.

Question: And the “Population Mitotic Cells (%)” value [2]?
Answer: The value was 44%.

Question: What about the “Population Normal (%)” value [2] of the same compound?
Answer: Its value is 63%.

Question: And the “Population Pyknosed Nuclei (%)” value [2]?
Answer: The value was 13%.

Question: What about the “Total Cell Count” value [2] of the same compound?
Answer: The value was 102.

Question: What about the “Population Apoptotic (%)” value [3] of the same compound?
Answer: The value was 73% and 44%.

Question: And the “Population Fragmented Nuclei (%)” value [3]?
Answer: The value was 31% and 33%.

Question: And the “Population Healthy Nuclei (%)” value [3]?
Answer: The value was 16% and 12%.

Question: And the “Population Hoechst High Intensity Objects (%)” value [3]?
Answer: The value was 19% and 12%.

Question: What about the “Population Mitochondria Different-Phenotype (%)” value [3] of the same compound?
Answer: The value was 26% and 36%.

Question: And the “Population Mitotic Cells (%)” value [3]?
Answer: Its value is 26% and 55%.

Question: What about the “Population Normal (%)” value [3] of the same compound?
Answer: Its value is 80% and 87%.

Question: What about the “Population Pyknosed Nuclei (%)” value [3] of the same compound?
Answer: The value was 52% and 53%.

Question: And the “Population Tubulin-Different-Phenotype (%)” value [3]?
Answer: The value was 66% and 53%.

Question: What about the “Total Cell Count” value [3] of the same compound?
Answer: The value was 115 and 265.

Question: And the “Population Apoptotic (%)” value [4]?
Answer: Its value is 93% and 82%.

Question: What about the “Population Fragmented Nuclei (%)” value [4] of the same compound?
Answer: The value was 35% and 54%.

Question: And the “Population Healthy Nuclei (%)” value [4]?
Answer: The value was 7% and 10%.

Question: And the “Population Hoechst High Intensity Objects (%)” value [4]?
Answer: The value was 21% and 38%.

Question: And the “Population Membrane Permeable-Phenotype (%)” value [4]?
Answer: The value was 50% and 42%.

Question: And the “Population Mitochondria Different-Phenotype (%)” value [4]?
Answer: The value was 100% and 57%.

Question: What about the “Population Mitotic Cells (%)” value [4] of the same compound?
Answer: The value was 6% and 17%.

Question: And the “Population Normal (%)” value [4]?
Answer: Its value is 78% and 61%.

Question: And the “Population Pyknosed Nuclei (%)” value [4]?
Answer: Its value is 57% and 34%.

Question: What about the “Population Tubulin-Different-Phenotype (%)” value [4] of the same compound?
Answer: Its value is 100% and 57%.

Question: And the “Total Cell Count” value [4]?
Answer: The value was 73 and 108.

Question: And the “Population Apoptotic (%)” value [5]?
Answer: The value was 76%.

Question: And the “Population Fragmented Nuclei (%)” value [5]?
Answer: Its value is 44%.

Question: What about the “Population Healthy Nuclei (%)” value [5] of the same compound?
Answer: The value was 47%.

Question: What about the “Population Hoechst High Intensity Objects (%)” value [5] of the same compound?
Answer: Its value is 23%.

Question: And the “Population Membrane Permeable-Phenotype (%)” value [5]?
Answer: Its value is 4%.

Question: What about the “Population Mitochondria Different-Phenotype (%)” value [5] of the same compound?
Answer: The value was 3%.

Question: What about the “Population Mitotic Cells (%)” value [5] of the same compound?
Answer: The value was 23%.

Question: And the “Population Normal (%)” value [5]?
Answer: The value was 76%.

Question: What about the “Population Pyknosed Nuclei (%)” value [5] of the same compound?
Answer: Its value is 8%.

Question: What about the “Population Tubulin-Different-Phenotype (%)” value [5] of the same compound?
Answer: The value was 10%.

Question: And the “Total Cell Count” value [5]?
Answer: The value was 340.

Question: And the “Population Apoptotic (%)” value [6]?
Answer: Its value is 0%.

Question: And the “Population Fragmented Nuclei (%)” value [6]?
Answer: Its value is 60%.

Question: And the “Population Healthy Nuclei (%)” value [6]?
Answer: Its value is 34%.

Question: What about the “Population Hoechst High Intensity Objects (%)” value [6] of the same compound?
Answer: The value was 32%.

Question: And the “Population Membrane Permeable-Phenotype (%)” value [6]?
Answer: Its value is 8%.

Question: And the “Population Mitochondria Different-Phenotype (%)” value [6]?
Answer: The value was 20%.

Question: And the “Population Mitotic Cells (%)” value [6]?
Answer: The value was 100%.

Question: What about the “Population Normal (%)” value [6] of the same compound?
Answer: Its value is 67%.

Question: What about the “Population Pyknosed Nuclei (%)” value [6] of the same compound?
Answer: The value was 5%.

Question: What about the “Population Tubulin-Different-Phenotype (%)” value [6] of the same compound?
Answer: The value was 32%.

Question: What about the “Total Cell Count” value [6] of the same compound?
Answer: The value was 108.

Question: And the “Population Apoptotic (%)” value [7]?
Answer: Its value is 71%.

Question: And the “Population Fragmented Nuclei (%)” value [7]?
Answer: The value was 43% and 48%.

Question: And the “Population Hoechst High Intensity Objects (%)” value [7]?
Answer: Its value is 16% and 20%.

Question: What about the “Population Membrane Permeable-Phenotype (%)” value [7] of the same compound?
Answer: The value was 33% and 14%.

Question: What about the “Population Mitochondria Different-Phenotype (%)” value [7] of the same compound?
Answer: Its value is 22% and 14%.

Question: And the “Population Mitotic Cells (%)” value [7]?
Answer: The value was 28%.

Question: And the “Population Normal (%)” value [7]?
Answer: Its value is 83% and 79%.

Question: What about the “Population Pyknosed Nuclei (%)” value [7] of the same compound?
Answer: The value was 46% and 48%.

Question: What about the “Population Tubulin-Different-Phenotype (%)” value [7] of the same compound?
Answer: Its value is 66% and 71%.

Question: And the “Total Cell Count” value [7]?
Answer: Its value is 112 and 297.

Question: And the “Population Apoptotic (%)” value [8]?
Answer: The value was 88% and 100%.

Question: And the “Population Fragmented Nuclei (%)” value [8]?
Answer: The value was 66% and 26%.

Question: And the “Population Hoechst High Intensity Objects (%)” value [8]?
Answer: The value was 45% and 31%.

Question: And the “Population Membrane Permeable-Phenotype (%)” value [8]?
Answer: Its value is 50% and 100%.

Question: And the “Population Mitotic Cells (%)” value [8]?
Answer: The value was 11% and 0%.

Question: What about the “Population Normal (%)” value [8] of the same compound?
Answer: The value was 54% and 68%.

Question: What about the “Population Pyknosed Nuclei (%)” value [8] of the same compound?
Answer: Its value is 29% and 58%.

Question: What about the “Population Tubulin-Different-Phenotype (%)” value [8] of the same compound?
Answer: Its value is 50% and 87%.

Question: What about the “Total Cell Count” value [8] of the same compound?
Answer: The value was 105 and 76.

Question: And the “Population Apoptotic (%)” value [9]?
Answer: Its value is 91%.

Question: And the “Population Fragmented Nuclei (%)” value [9]?
Answer: Its value is 55%.

Question: What about the “Population Healthy Nuclei (%)” value [9] of the same compound?
Answer: Its value is 24%.

Question: And the “Population Hoechst High Intensity Objects (%)” value [9]?
Answer: Its value is 49%.

Question: What about the “Population Membrane Permeable-Phenotype (%)” value [9] of the same compound?
Answer: Its value is 33%.

Question: What about the “Population Mitochondria Different-Phenotype (%)” value [9] of the same compound?
Answer: The value was 33%.

Question: What about the “Population Mitotic Cells (%)” value [9] of the same compound?
Answer: The value was 8%.

Question: What about the “Population Normal (%)” value [9] of the same compound?
Answer: The value was 50%.

Question: And the “Population Pyknosed Nuclei (%)” value [9]?
Answer: Its value is 19%.

Question: What about the “Population Tubulin-Different-Phenotype (%)” value [9] of the same compound?
Answer: Its value is 66%.

Question: And the “Total Cell Count” value [9]?
Answer: Its value is 120.

Question: And the “Population Apoptotic (%)” value [10]?
Answer: Its value is 50%.

Question: What about the “Population Fragmented Nuclei (%)” value [10] of the same compound?
Answer: The value was 78%.

Question: And the “Population Healthy Nuclei (%)” value [10]?
Answer: Its value is 17%.

Question: And the “Population Hoechst High Intensity Objects (%)” value [10]?
Answer: Its value is 50%.

Question: What about the “Population Membrane Permeable-Phenotype (%)” value [10] of the same compound?
Answer: The value was 62%.

Question: And the “Population Mitochondria Different-Phenotype (%)” value [10]?
Answer: The value was 12%.

Question: And the “Population Mitotic Cells (%)” value [10]?
Answer: Its value is 50%.

Question: What about the “Population Normal (%)” value [10] of the same compound?
Answer: Its value is 49%.

Question: And the “Population Pyknosed Nuclei (%)” value [10]?
Answer: Its value is 4%.

Question: What about the “Population Tubulin-Different-Phenotype (%)” value [10] of the same compound?
Answer: Its value is 62%.

Question: And the “Total Cell Count” value [10]?
Answer: Its value is 93.
